Source: ChEMBL document CHEMBL4340529, “Selective degradation of CDK6 by a palbociclib based PROTAC” (Bioorg Med Chem Lett, 2019)
Each block holds one compound with its values, some of them ahead of it. Active and inactive are the calls of the source. The rule behind the calls is not given here.

Key:
[1] = target: T1, Protein cereblon/Cyclin-dependent kinase 6 (Homo sapiens) (UniProt Q00534+Q96SW2); assay: Induction of CRBN-mediated CDK6 degradation in human MIAPaCa2 cells at 0.5 uM measured after 4 hrs by western blot analysis; assay type: cell-based
T1 sequence (Q00534 whole entry, looked up): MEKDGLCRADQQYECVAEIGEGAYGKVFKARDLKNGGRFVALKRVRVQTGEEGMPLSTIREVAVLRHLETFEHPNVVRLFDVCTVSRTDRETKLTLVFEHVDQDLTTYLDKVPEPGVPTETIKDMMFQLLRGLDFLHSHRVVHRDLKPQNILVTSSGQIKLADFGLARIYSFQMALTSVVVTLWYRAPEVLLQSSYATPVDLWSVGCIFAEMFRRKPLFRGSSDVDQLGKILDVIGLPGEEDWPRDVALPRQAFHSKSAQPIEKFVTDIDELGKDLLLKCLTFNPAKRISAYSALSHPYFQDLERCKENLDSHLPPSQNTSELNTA
T1 sequence (Q96SW2 whole entry, looked up): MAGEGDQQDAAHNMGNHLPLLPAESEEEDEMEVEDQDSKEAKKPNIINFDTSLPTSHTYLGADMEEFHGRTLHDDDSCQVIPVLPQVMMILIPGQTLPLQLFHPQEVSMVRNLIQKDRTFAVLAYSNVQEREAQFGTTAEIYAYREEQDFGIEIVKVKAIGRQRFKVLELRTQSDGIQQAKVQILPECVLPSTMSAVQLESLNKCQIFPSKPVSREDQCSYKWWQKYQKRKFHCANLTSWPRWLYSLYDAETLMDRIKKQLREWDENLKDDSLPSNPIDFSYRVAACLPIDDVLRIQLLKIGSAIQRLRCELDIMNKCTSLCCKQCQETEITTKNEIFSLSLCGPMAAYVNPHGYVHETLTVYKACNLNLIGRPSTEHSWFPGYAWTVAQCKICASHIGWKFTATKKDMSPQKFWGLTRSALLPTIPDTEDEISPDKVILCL
In short: (§1)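 MiaPaCa2 cells treated with degrader analogs at 0.5 μM for 4 h; lysates analysed by Western blot for CDK4, CDK6 and RB.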

[2] = target: T2, Protein cereblon/Cyclin-dependent kinase 4 (Homo sapiens) (UniProt P11802+Q96SW2); assay: Induction of CRBN-mediated CDK4 degradation in human MIAPaCa2 cells at 0.5 uM measured after 4 hrs by western blot analysis; assay type: cell-based; in short: as §1
T2 sequence (P11802 2-303 limits assumed): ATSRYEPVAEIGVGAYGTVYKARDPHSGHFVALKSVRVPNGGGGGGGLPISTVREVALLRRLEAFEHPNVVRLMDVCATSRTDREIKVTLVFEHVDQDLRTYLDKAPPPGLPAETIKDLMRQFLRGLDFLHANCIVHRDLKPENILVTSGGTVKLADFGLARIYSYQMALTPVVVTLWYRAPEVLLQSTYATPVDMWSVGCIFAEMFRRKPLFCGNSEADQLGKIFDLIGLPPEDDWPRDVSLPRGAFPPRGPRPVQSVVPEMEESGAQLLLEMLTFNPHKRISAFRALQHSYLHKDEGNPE
T2 sequence (Q96SW2 whole entry partner): as the sequence (Q96SW2 whole entry, looked up) above

[3] = target: T1, Protein cereblon/Cyclin-dependent kinase 6 (Homo sapiens); assay: Induction of CRBN-mediated CDK6 degradation in human HPNE cells at 500 nM by Western blot analysis; assay type: cell-based; conditions: TDE = time-dependent effect
[4] = target: T1, Protein cereblon/Cyclin-dependent kinase 6 (Homo sapiens); assay: Induction of CRBN-mediated CDK6 degradation in human MIAPaCa2 cells at 1 uM measured after 24 hrs in presence of palbociclib by western blot analysis; assay type: cell-based
In short: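 Competition test: MiaPaCa2 cells incubated 24 h with palbociclib 10 µM, degrader 1 µM, or both together; lysates probed for CDK4 and CDK6 by Western blot.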

[5] = Induction of CRBN-mediated CDK4/cyclin D1 (unknown origin) degradation; conditions: Homo sapiens
[6] = target: Protein cereblon/Cyclin-dependent kinase 5 (Homo sapiens) (UniProt Q00535+Q96SW2); assay: Induction of CRBN-mediated CDK5 degradation in human MIAPaCa2 cells at 0.5 uM measured after 24 hrs by western blot analysis; assay type: cell-based
Sequence of Protein cereblon/Cyclin-dependent kinase 5 (Homo sapiens) (Q00535 whole entry, looked up): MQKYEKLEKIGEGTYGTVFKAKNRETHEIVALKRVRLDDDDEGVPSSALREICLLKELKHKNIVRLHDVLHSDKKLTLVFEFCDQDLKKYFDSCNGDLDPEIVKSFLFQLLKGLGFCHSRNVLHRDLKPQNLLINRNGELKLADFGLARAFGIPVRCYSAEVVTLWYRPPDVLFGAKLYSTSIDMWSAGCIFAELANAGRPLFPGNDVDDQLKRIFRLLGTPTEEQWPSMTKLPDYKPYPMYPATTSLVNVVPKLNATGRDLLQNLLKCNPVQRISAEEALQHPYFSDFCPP
Sequence of Protein cereblon/Cyclin-dependent kinase 5 (Homo sapiens) (Q96SW2 whole entry, looked up): as the sequence (Q96SW2 whole entry, looked up) above
In short: (§2)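 MiaPaCa2 cells exposed to 0.5 μM of each degrader analog for 24 h; lysates immunoblotted for CDK2, CDK5, CDK7 and CDK9 within a kinase panel.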

[7] = target: T1, Protein cereblon/Cyclin-dependent kinase 6 (Homo sapiens); assay: Induction of CRBN-mediated CDK6 degradation in human MIAPaCa2 cells at 5 to 10 uM measured after 4 hrs by western blot analysis; assay type: cell-based
[8] = target: T1, Protein cereblon/Cyclin-dependent kinase 6 (Homo sapiens); assay: Induction of CRBN-mediated CDK6 degradation in human HPNE cells at 5 to 10 uM measured after 4 hrs by Western blot analysis; assay type: cell-based
[9] = target: T1, Protein cereblon/Cyclin-dependent kinase 6 (Homo sapiens); assay: Induction of CRBN-mediated CDK6 degradation in human MIAPaCa2 cells at 1 uM measured after 8 hrs in presence of proteasome inhibitor MG132 by Western blot analysis; assay type: cell-based
[10] = target: T1, Protein cereblon/Cyclin-dependent kinase 6 (Homo sapiens); assay: Induction of CRBN-mediated CDK6 degradation in human HPNE cells at 0.1 uM measured after 24 hrs by western blot analysis; assay type: cell-based
In short: (§3)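 HPNE cells given a range of degrader concentrations and harvested at 4 h and at 24 h; CDK4 and CDK6 levels read by Western blot.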

[11] = target: Protein cereblon/Cyclin-dependent kinase 6/G1/S-specific cyclin-D3 (Homo sapiens) (UniProt P30281+Q00534+Q96SW2); assay: Induction of CRBN-mediated CDK6/cyclin D3 (unknown origin) degradation; assay type: protein assay
Sequence of Protein cereblon/Cyclin-dependent kinase 6/G1/S-specific cyclin-D3 (Homo sapiens) (P30281 whole entry, looked up): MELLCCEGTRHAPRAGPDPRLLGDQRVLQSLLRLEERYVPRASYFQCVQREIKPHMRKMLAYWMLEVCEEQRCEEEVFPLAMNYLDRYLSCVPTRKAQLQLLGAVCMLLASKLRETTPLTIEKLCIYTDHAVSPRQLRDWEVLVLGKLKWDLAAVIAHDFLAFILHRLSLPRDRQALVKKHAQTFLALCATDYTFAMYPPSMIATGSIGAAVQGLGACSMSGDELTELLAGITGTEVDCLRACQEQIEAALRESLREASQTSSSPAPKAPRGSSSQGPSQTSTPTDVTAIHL
Sequence of Protein cereblon/Cyclin-dependent kinase 6/G1/S-specific cyclin-D3 (Homo sapiens) (Q00534 whole entry, looked up): as the sequence (Q00534 whole entry, looked up) above
Sequence of Protein cereblon/Cyclin-dependent kinase 6/G1/S-specific cyclin-D3 (Homo sapiens) (Q96SW2 whole entry, looked up): as the sequence (Q96SW2 whole entry, looked up) above

[12] = target: T1, Protein cereblon/Cyclin-dependent kinase 6 (Homo sapiens); assay: Induction of CRBN-mediated CDK6 degradation in human MIAPaCa2 cells at 0.1 uM measured after 24 hrs by western blot analysis; assay type: cell-based
In short: (§4)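 Dose-response in MiaPaCa2 cells: graded degrader concentrations for 4 h and for 24 h; CDK4 and CDK6 read by immunoblot.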

[13] = target: T1, Protein cereblon/Cyclin-dependent kinase 6 (Homo sapiens); assay: Induction of CRBN-mediated CDK6 degradation in human MIAPaCa2 cells at 1 uM measured after 24 hrs in presence of pomalidomide by Western blot analysis; assay type: cell-based
In short: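 CRBN-ligand competition in MiaPaCa2 cells: pomalidomide 0.1–10 µM given alone or with degrader 1 µM for 24 h; lysates immunoblotted for CDK6.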

[14] = target: Protein cereblon/Retinoblastoma-associated protein (Homo sapiens) (UniProt P06400+Q96SW2); assay: Induction of CRBN-mediated RB degradation in human MIAPaCa2 cells at 0.5 uM measured after 4 hrs by western blot analysis; assay type: cell-based; in short: as §1
Sequence of Protein cereblon/Retinoblastoma-associated protein (Homo sapiens) (P06400 whole entry, looked up): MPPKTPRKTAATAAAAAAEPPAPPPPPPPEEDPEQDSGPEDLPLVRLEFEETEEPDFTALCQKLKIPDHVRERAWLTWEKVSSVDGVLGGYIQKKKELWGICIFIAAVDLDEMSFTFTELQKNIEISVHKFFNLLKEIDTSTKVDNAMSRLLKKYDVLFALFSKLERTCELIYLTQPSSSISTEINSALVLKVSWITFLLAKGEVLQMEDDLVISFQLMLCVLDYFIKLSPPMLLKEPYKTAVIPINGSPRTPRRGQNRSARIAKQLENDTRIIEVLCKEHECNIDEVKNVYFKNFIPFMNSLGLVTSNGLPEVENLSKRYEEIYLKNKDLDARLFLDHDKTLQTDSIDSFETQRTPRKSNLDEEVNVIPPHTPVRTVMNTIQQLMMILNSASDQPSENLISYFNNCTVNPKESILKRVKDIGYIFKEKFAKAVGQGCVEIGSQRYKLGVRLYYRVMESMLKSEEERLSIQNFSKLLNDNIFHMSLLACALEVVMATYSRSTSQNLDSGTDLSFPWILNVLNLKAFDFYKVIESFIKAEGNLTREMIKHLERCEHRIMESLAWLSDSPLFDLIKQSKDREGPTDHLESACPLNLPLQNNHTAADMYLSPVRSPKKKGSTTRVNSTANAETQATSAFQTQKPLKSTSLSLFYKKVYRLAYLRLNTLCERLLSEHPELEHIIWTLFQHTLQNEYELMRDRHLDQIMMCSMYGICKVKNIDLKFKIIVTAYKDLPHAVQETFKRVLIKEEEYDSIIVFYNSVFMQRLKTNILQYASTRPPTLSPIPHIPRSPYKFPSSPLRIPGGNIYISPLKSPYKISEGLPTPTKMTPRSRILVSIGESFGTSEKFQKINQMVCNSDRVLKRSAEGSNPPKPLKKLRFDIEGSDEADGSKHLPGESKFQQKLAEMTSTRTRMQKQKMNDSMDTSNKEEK
Sequence of Protein cereblon/Retinoblastoma-associated protein (Homo sapiens) (Q96SW2 whole entry, looked up): as the sequence (Q96SW2 whole entry, looked up) above

[15] = target: T1, Protein cereblon/Cyclin-dependent kinase 6 (Homo sapiens); assay: Induction of CRBN-mediated CDK6 degradation in human MIAPaCa2 cells at 500 nM by Western blot analysis; assay type: cell-based; conditions: TDE = time-dependent effect
[16] = target: T2, Protein cereblon/Cyclin-dependent kinase 4 (Homo sapiens); assay: Induction of CRBN-mediated CDK4 degradation in human MIAPaCa2 cells at 0.1 uM measured after 24 hrs by western blot analysis; assay type: cell-based; in short: as §4
[17] = target: Protein cereblon/Cyclin-dependent kinase 7 (Homo sapiens) (UniProt P50613+Q96SW2); assay: Induction of CRBN-mediated CDK7 degradation in human MIAPaCa2 cells at 0.5 uM measured after 24 hrs by western blot analysis; assay type: cell-based; in short: as §2
Sequence of Protein cereblon/Cyclin-dependent kinase 7 (Homo sapiens) (P50613 whole entry, looked up): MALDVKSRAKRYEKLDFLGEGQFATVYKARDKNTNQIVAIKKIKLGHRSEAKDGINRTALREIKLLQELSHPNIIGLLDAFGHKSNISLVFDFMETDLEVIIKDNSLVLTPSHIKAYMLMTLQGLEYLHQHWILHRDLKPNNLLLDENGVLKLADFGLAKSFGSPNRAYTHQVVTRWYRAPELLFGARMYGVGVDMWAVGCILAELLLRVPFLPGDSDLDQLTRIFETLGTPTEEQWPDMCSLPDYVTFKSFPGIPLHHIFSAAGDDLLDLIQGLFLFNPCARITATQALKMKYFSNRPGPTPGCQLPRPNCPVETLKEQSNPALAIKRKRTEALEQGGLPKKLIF
Sequence of Protein cereblon/Cyclin-dependent kinase 7 (Homo sapiens) (Q96SW2 whole entry, looked up): as the sequence (Q96SW2 whole entry, looked up) above

[18] = target: T1, Protein cereblon/Cyclin-dependent kinase 6 (Homo sapiens); assay: Induction of CRBN-mediated CDK6 degradation in human HPNE cells at 0.1 uM measured after 4 hrs by Western blot analysis; assay type: cell-based; in short: as §3
[19] = target: Protein cereblon/Cyclin-dependent kinase 9 (Homo sapiens) (UniProt P50750+Q96SW2); assay: Induction of CRBN-mediated CDK9 degradation in human MIAPaCa2 cells at 0.5 uM measured after 24 hrs by western blot analysis; assay type: cell-based; in short: as §2
Sequence of Protein cereblon/Cyclin-dependent kinase 9 (Homo sapiens) (P50750 whole entry, looked up): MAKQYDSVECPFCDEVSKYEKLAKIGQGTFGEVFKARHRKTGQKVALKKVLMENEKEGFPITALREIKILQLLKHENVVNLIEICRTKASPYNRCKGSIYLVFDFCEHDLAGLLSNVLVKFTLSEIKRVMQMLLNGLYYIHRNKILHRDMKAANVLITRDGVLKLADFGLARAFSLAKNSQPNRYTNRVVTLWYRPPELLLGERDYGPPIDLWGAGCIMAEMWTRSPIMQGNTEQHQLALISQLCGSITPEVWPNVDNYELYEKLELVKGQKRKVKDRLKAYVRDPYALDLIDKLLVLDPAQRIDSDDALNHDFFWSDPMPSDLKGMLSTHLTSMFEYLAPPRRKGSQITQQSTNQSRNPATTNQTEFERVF
Sequence of Protein cereblon/Cyclin-dependent kinase 9 (Homo sapiens) (Q96SW2 whole entry, looked up): as the sequence (Q96SW2 whole entry, looked up) above

[20] = target: T2, Protein cereblon/Cyclin-dependent kinase 4 (Homo sapiens); assay: Induction of CRBN-mediated CDK4 degradation in human HPNE cells at 0.1 uM measured after 4 hrs by western blot analysis; assay type: cell-based; in short: as §3
[21] = target: T1, Protein cereblon/Cyclin-dependent kinase 6 (Homo sapiens); assay: Induction of CRBN-mediated CDK6 degradation in human MIAPaCa2 cells at 0.1 uM measured after 4 hrs by Western blot analysis; assay type: cell-based; in short: as §4
[22] = target: T2, Protein cereblon/Cyclin-dependent kinase 4 (Homo sapiens); assay: Induction of CRBN-mediated CDK4 degradation in human HPNE cells at 0.1 uM measured after 24 hrs by western blot analysis; assay type: cell-based; in short: as §3
[23] = target: T2, Protein cereblon/Cyclin-dependent kinase 4 (Homo sapiens); assay: Induction of CRBN-mediated CDK4 degradation in human MIAPaCa2 cells at 0.1 uM measured after 4 hrs by western blot analysis; assay type: cell-based; in short: as §4
[24] = target: T1, Protein cereblon/Cyclin-dependent kinase 6 (Homo sapiens); assay: Induction of CRBN-mediated CDK6 degradation in human MIAPaCa2 cells at 1 uM measured after 24 hrs by western blot analysis; assay type: cell-based
[25] = target: Protein cereblon/Cyclin-dependent kinase 2 (Homo sapiens) (UniProt P24941+Q96SW2); assay: Induction of CRBN-mediated CDK2 degradation in human MIAPaCa2 cells at 0.5 uM measured after 24 hrs by western blot analysis; assay type: cell-based; in short: as §2
[26] = target: T1, Protein cereblon/Cyclin-dependent kinase 6 (Homo sapiens); assay: Induction of CRBN-mediated CDK6 degradation in human MIAPaCa2 cells at 0.15 to 5 uM measured after 4 hrs by Western blot analysis; assay type: cell-based

Activity [1]: Active
Activity [2]: Active
Structure (SMILES): CC(=O)c1c(C)c2cnc(Nc3ccc(N4CCN(CCOCCOCCOc5cccc6c5C(=O)N(C5CCC(=O)NC5=O)C6=O)CC4)cn3)nc2n(C2CCCC2)c1=O (stereo not drawn)

Activity [1]: Active
Activity [2]: Active
Structure (SMILES): CC(=O)c1c(C)c2cnc(Nc3ccc(N4CCN(CCCCCC(=O)Nc5cccc6c5C(=O)N(C5CCC(=O)NC5=O)C6=O)CC4)cn3)nc2n(C2CCCC2)c1=O (stereo not drawn)

Activity [3]: Tde
Activity [4]: inactive
Activity [5]: < 1.5 nM
Activity [6]: inactive
Activity [1]: Active
Activity [7]: Active
Activity [8]: Active
Activity [9]: inactive
Activity [10]: Active
Activity [11]: 6.61 nM
Activity [12]: Active
Activity [13]: inactive
Activity [14]: inactive
Activity [15]: Tde
Activity [16]: inactive
Activity [17]: inactive
Activity [18]: Active
Activity [19]: inactive
Activity [20]: inactive
Activity [2]: inactive
Activity [21]: Active
Activity [22]: inactive
Activity [23]: inactive
Activity [24]: Active
Activity [25]: inactive
Activity [26]: Active
Structure (SMILES): CC(=O)c1c(C)c2cnc(Nc3ccc(N4CCN(CC(=O)NCCCOCCOCCOCCCNc5cccc6c5C(=O)N(C5CCC(=O)NC5=O)C6=O)CC4)cn3)nc2n(C2CCCC2)c1=O (stereo not drawn)

Activity [1]: Active
Activity [2]: Active
Structure (SMILES): CC(=O)c1c(C)c2cnc(Nc3ccc(N4CCN(CC(=O)NCCCCNc5cccc6c5C(=O)N(C5CCC(=O)NC5=O)C6=O)CC4)cn3)nc2n(C2CCCC2)c1=O (stereo not drawn)

Activity [1]: Active
Structure (SMILES): CC(=O)c1c(C)c2cnc(Nc3ccc(N4CCN(CC(=O)NCCCCCCCCNc5cccc6c5C(=O)N(C5CCC(=O)NC5=O)C6=O)CC4)cn3)nc2n(C2CCCC2)c1=O (stereo not drawn)
